Compound activity deposited in PubChem by several laboratories.
T cell modulator: modulates CD8 T cell binding to vesicles; 2C CD8+ T cell-vesicle binding, flow cytometry; stronger effect = lower value; AID 2052; hit rate 0.068% among 330,000; response (vesicle binding), % at 7 µM;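 active means response, share of CD8 T cells binding vesicles, and their 90th percentile fluorescence all below set limits, cut at about 80% in these data, passing the limit was not always enough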;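 further: values below 100% mean blocked vesicle binding to the CD8+ T cells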
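Incubation: binding step 1.5 h, 37 °C, antibody labelling 20 min, ice; system: murine 2C transgenic CD8+ T lymphocytes; technique: cytometric PE anti-B7-1 and Alexa647 anti-CD8 signals after 1% paraformaldehyde fixation; also added: QL9-charged Drosophila Ld/ICAM-1/B7-1 vesicles; control set: naked versus QL9-loaded vesicles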
procasp7 counter: counter-screen: procaspase-7 (human) activation. P55210. recombinant procaspase-7, Ac-DEVD-pNA absorbance 405 nm; D23A/D198A/D206A triple mutant, cannot self-cleave; scale: DMSO 0, 5 µM enzyme 100. activation, % at 8.5 µM. hit rate 0.093% among 330,000;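 active means percent activation above the screen-wide mean plus 3 SD, cut at about 25% in these data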
Target sequence (P55210 whole entry D23A/D198A/D206A): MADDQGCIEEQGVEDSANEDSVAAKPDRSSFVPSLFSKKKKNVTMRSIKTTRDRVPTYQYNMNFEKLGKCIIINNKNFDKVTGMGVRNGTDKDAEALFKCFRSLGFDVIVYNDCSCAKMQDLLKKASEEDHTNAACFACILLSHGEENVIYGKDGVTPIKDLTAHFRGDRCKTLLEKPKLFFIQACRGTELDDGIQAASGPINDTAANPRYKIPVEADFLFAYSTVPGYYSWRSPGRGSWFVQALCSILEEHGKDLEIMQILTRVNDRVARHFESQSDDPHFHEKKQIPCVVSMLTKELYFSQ
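Detection: p-Nitroaniline absorbance at 405 nm, read at 0 and 120 min; system: Uncleavable procaspase-7 mutant enzyme; evaluation: % activation from two-timepoint absorbance difference, scaled to controls; times: 1 h enzyme–compound preincubation and 2 h substrate reaction, both 25 °C; buffer or medium: Zinc-free HEPES pH 7.4 with 300 mM NaCl, 0.01% Triton X-100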
proCasp3 act: activates human procaspase-3; P42574; recombinant procaspase-3 D3A, Ac-DEVD-pNA absorbance 405 nm; activation, % at 8.5 µM; hit rate 0.11% among 330,000; AID 463141;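 active means activation above the mean of all tested compounds plus 3 SD, cut at about 21% in these data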;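 further: 0% = DMSO alone and 100% = DMSO wells spiked with extra 5 µM PC-3 D3A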
Target sequence (P42574 whole entry D9A/D28A/D175A): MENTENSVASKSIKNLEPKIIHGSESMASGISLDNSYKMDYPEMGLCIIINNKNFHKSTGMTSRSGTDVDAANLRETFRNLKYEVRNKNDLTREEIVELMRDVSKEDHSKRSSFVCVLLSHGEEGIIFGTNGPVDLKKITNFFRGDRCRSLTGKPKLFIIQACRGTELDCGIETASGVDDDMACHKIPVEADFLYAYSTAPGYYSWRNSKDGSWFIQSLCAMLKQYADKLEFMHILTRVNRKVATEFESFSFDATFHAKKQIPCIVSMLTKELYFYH
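Assay system – Procaspase-3 D3A mutant, all three cleavage aspartates alanine · Controls – DMSO-only low control, 5 µM PC-3 D3A high control · Schedule – 1 h compound preincubation, 2 h substrate hydrolysis at 25 °C · Signal – 405 nm absorbance of p-nitroaniline, reads at 0 and 120 min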
aDG glyco act: increases alpha dystroglycan glycosylation; hit rate 0.22% among 360,000; activation, % at 10 µM; Pro5-aDG cells, alpha-DG glycosylation AlphaScreen (IIH6); 0% Pro5, 100% B10-LARGE cell signal;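 active means activation of at least 8% versus controls, or a plate z-score of at least 8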;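 further: Pro5 are CHO cells carrying HIG-tagged alpha-DG that lacks glycosylation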
GRK2 aptamer HTS: inhibitors of human GRK2 displacing RNA aptamer | P25098 | bead flow cytometry, FAM-aptamer displacement from GRK2 | inhibition of aptamer binding, % at 10 µM | hit rate 0.59% among 330,000 | AID 488847;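 active means inhibition of aptamer binding above 40%, roughly 3 SD of noise, on plates passing a quality check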;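 further: median bead fluorescence of bound FAM aptamer so fluorescent compounds give negative values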
CaV13 FRET inh: Disruptors of the CACNA1D IQ motif to Ca2+-dependent inactivation inhibitor domain association, primary screening, Förster resonance energy transfer in intact living …; hit rate 0.098% among 340,000; inhibition, % at 12.3 µM; AID 743397; HEK cells, CFP/YFP FRET ICDI-IQ, plate reader, 10 min; percent FRET-ratio fall versus neutral wells;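 active means mean replicate inhibition of at least 30% and at least 1% of replicates passing that level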;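 further: 0% = median of the neutral control wells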
GRK2 inh confirm: confirmation of human GRK2 inhibitors displacing RNA aptamer | shares compounds with GRK2 aptamer HTS | bead-bound GRK2, FAM-aptamer displacement, flow cytometry | aptamer displacement, % at 10 µM | hit rate 4% among 2,000;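 active means aptamer displacement above 40%, near three times the noise of non-fluorescent compounds, on plates passing quality checks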;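 further: negative values mostly reflect intrinsic compound fluorescence rather than true enhancement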
Aptamer quench: counter-screen for GRK2 aptamer inhibitors: fluorescent aptamer quenchers. AID 504521. 110 tested, under 10 active. Fluorescent RNA aptamer beads, quenching, flow cytometry; stronger effect = higher value. fluorescence change (kMESF span), kMESF (test concentration not listed). shares compounds with GRK2 aptamer HTS;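 active means compounds whose bead fluorescence drops by more than 37 kMESF across the dose range, marking them as dye quenchers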
Aptamer quench SP: quenches fluorescent RNA aptamer, GRK2 hit artifact; fluorescence response (% of DMSO), % at 10 µM; AID 504580; shares compounds with GRK2 aptamer HTS; Carboxyfluorescein RNA aptamer on beads, flow cytometry quenching; stronger effect = lower value; 2,000 tested, under 10 active;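 active means compounds that quench the bead-bound fluorescent RNA probe, cutting fluorescence to under half of the solvent control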;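 further: counterscreen run without GRK2 so only probe quenching by compound is measured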
GRK2 confirm 2: human GRK2 inhibition confirmation, cherry pick 2; shares compounds with GRK2 aptamer HTS; bead-bound GRK2, FAM-aptamer displacement, flow cytometry; inhibition of aptamer binding, % at 10 µM; 360 tested, under 10 active; AID 504782;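 active means inhibition of aptamer binding above 40%, about triple the noise seen with nonglowing compounds, on plates passing quality control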;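 further: negative values mostly come from compounds that fluoresce themselves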
FAM quench SP: counter-screen for GRK2 binding hits: quenchers of fluorescent RNA aptamer | shares compounds with GRK2 aptamer HTS | carboxyfluorescein RNA aptamer beads, flow cytometry quenching; stronger effect = lower value | fluorescence response vs DMSO, % at 10 µM | 360 tested, under 10 active | AID 588494;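 active means response vs DMSO under 50%, meaning signal dropped by over half, treated as fluorescence quencher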;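 further: labelled aptamer on streptavidin beads without GRK2 as a quench counter-screen; 100% = bead fluorescence of DMSO wells and lower means quenching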
Numbers without * were called inactive; / = not tested or not shown. Most compounds without a hit are left out; they make up all but 1.1% or so of the library.

SMILES	T cell modulator	procasp7 counter	proCasp3 act	aDG glyco act	GRK2 aptamer HTS	CaV13 FRET inh	GRK2 inh confirm	Aptamer quench SP	others
Cn1c2ccccc2c2cc(C(=O)OCC(=O)N3CC(=O)Nc4ccccc43)sc21	220	21	4	0	40	/	4	105
COc1ccc(C(N)CCc2ccc(C)o2)cc1 (stereo not drawn)	456	-9	-3	0	79*	/	-37	111
COc1ccc(C(C#N)=C2C=CC(=NO)C(C)=C2Cl)cc1	/	/	/	0	/	-7	/	/
O=C(CCCn1c(=S)[nH]c2ccccc2c1=O)N1CCN(c2cccc(Cl)c2)CC1	373	3	-3	0	0	-5	-3	93
Cc1oc(-c2ccc(Cl)cc2)nc1CN1CCCC(C(=O)NCc2cccnc2)C1 (stereo not drawn)	210	14	-1	1	0	-5	-2	100	Aptamer quench=3.4
CCCc1c(C(=O)NNc2cc(C(F)(F)F)ccc2Cl)cnn1-c1ccccc1	765	2	7	0	2	-2	/	/
Cc1cc(C)cc(C(=O)NCC(=O)OCC(=O)NCC(F)(F)F)c1	95	-1	8	1	96*	-7	3	100
O=C(N/C(=C\c1ccccc1)C(=O)N1CCOCC1)c1ccccc1Br	217	-2	3	0	2	-6	/	/
CCN(CC(=O)Nc1c(F)cccc1F)C(=O)/C=C/c1ccc2ccccc2n1	327	-6	7	0	94*	-6	31	92
CC1=C(C(=O)N(C)C)CC(CC(=O)NC2CCCCC2)C(=O)N1CCCN1CCCC1=O (stereo not drawn)	/	/	/	0	/	-4	/	/
COc1ccc(N2C(=O)c3n[nH]c(C(C)C)c3C2c2ccccc2)cc1 (stereo not drawn)	/	/	/	/	/	-4	/	/
CC(C)C(=O)Nc1cc2c3c(c1)CCC(=O)N3CCC2	506	-5	0	0	3	-11	/	/
C[C@H](CO)N1C[C@H](C)[C@@H](CN(C)C(=O)c2ccc(N3CCN(C)CC3)cc2)OCc2cn(nn2)CCCC1=O	/	/	/	/	/	-5	/	/
CC(C)(C)c1ccc(C2C3=C(CCCC3=O)NC3=C2C(=O)c2ccccc23)cc1 (stereo not drawn)	510	-16	-5	0	51*	-7	1	99
Cc1ccc(S(=O)(=O)c2nc(S(C)(=O)=O)sc2N2CCC3(CC2)OCCO3)cc1	468	1	-1	2	52*	-4	/	/	GRK2 confirm 2=-1;FAM quench SP=100
O=C(COc1cc(Cl)c(Cl)cc1Cl)N1CCN(c2ccccn2)CC1	106	6	2	0	95*	-4	-2	95
COc1ccc(S(=O)(=O)CCC(=O)NCCc2cccc(C)c2)cc1	544	-3	8	0	0	-8	/	/
Cc1ccc(C(=O)Nc2ccc(N3CCN(C)CC3)cc2)c(Cl)c1	189	14	3	0	49*	-6	-3	92
COC(=O)C1=C(C)N(C)C(=NCc2cccc(C(F)(F)F)c2)NC1c1ccc(Cl)cc1 (stereo not drawn)	/	/	/	/	/	-4	/	/
OCCc1ccccc1	492	11	-2	/	20	-5	-2	99
Nc1c(C(=O)O)sc2nc3c(cc12)CCCC3	468	-5	-6	0	4	-5	/	/
CCCCCOc1ccc(C(=O)CCC(=O)NC(C)c2ccc(S(N)(=O)=O)cc2)cc1 (stereo not drawn)	561	10	0	0	1	-9	/	/
O=C(Nc1ccc(F)cc1F)c1noc2c1CCC2	199	-2	1	0	59*	/	13	102
CCN(CC)S(=O)(=O)c1ccc(N2CCOCC2)c(NC(=O)COc2ccccc2C)c1	607	0	8	0	74*	-7	-1	100
COc1ccccc1Nc1nnc(SCC(=O)N2CCCC2=O)s1	367	0	-3	0	1	-9	/	/
SMILES	T cell modulator	procasp7 counter	proCasp3 act	aDG glyco act	GRK2 aptamer HTS	CaV13 FRET inh	GRK2 inh confirm	Aptamer quench SP	others
Cn1c(N)c(C(=O)COC(=O)CCCN2C(=O)c3ccccc3C2=O)c(=O)n(C)c1=O	292	-2	3	0	93*	-3	1	99
CCN(CC)S(=O)(=O)c1ccc(N2CCOCC2)c(NC(=O)COc2ccccc2C#N)c1	625	-2	1	0	3	-2	/	/
COc1ccc(-c2cc(C(=O)N(C)Cc3cccc(OC)c3OC)c3ccccc3n2)cc1OC	399	2	5	0	0	-3	/	/
COC(=O)C(NC(=O)c1ccco1)(Nc1nc(C2CC2)cs1)C(F)(F)F (stereo not drawn)	163	0	-5	0	90*	-2	-4	102
O=C(CCc1nc2ccccc2c(=O)[nH]1)Nc1ccc(F)c([N+](=O)[O-])c1	156	-4	-1	0	46*	-3	1	108
CCOc1cc(N2CCOCC2)c(OCC)cc1NC(=O)c1ccc(F)c(S(=O)(=O)N2CCOCC2)c1	/	/	/	0	/	/	2	95
CC(=O)Nc1ccc(C(=O)CN2C(=O)NC3(CCCc4ccccc43)C2=O)c(F)c1 (stereo not drawn)	475	-7	2	0	27	-5	0	104
O=Cc1ccc(Oc2ccc(F)cc2)nc1	541	-6	8	-1	9	2	/	/
